In ChEMBL document CHEMBL1124441, “Synthesis of congeners and prodrugs. 3. Water-soluble prodrugs of taxol with potent antitumor activity” (1989):

What was measured:
B16 [1] = test: (§1) Difference in body weight in grams between test and control animals at a dose of 10 mg/kg intraperitoneally; type: functional, Mus musculus; conditions: route intraperitoneal
In short: (§2)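 B16 melanoma system: 10⁶ tumor cells inoculated ip on day 0. Drug given ip once daily for 9 days (Q01Dx09) starting day 1, dose as mg/kg body weight per injection. Read-out is the body-weight difference in grams, treated minus control animals. Early deaths, taken as toxicity, are scored on day 4.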

B16 [2] = test: Percent of median lifetime of test animals divided by the median lifetime of control animals at a dose of 5 mg/kg intraperitoneally; type: functional, Mus musculus; conditions: route intraperitoneal
In short: (§3)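 B16 melanoma inoculated ip (10⁶ cells) on day 0. Daily ip treatment for 9 days (Q01Dx09) begins day 1, dosed per injection in mg/kg. %T/C is the median lifespan of treated animals divided by that of tumored untreated controls, ×100. Cures are animals alive on the last test day. Toxic deaths are assessed on day 4.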

B16 [3] = test: (§4) Difference in body weight in grams between test and control animals at a dose of 5 mg/kg intraperitoneally; type: functional, Mus musculus; conditions: route intraperitoneal; in short: as §2
B16 [4] = test: Antitumor activity in B16 Melanoma system animals is indicated by survivors on day 4 at a dose of 1.25 mg/kg intraperitoneally; type: functional, Mus musculus; conditions: route intraperitoneal
In short: (§5)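 B16 melanoma, 10^6 cells inoculated ip on day 0. Ip treatment started day 1, schedule Q01Dx09 (one dose daily for 9 days). The score is live animals on day 4 over total animals; early deaths are taken as drug toxicity.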

B16 [5] = test: Percent of median lifetime of test animals divided by the median lifetime of control animals at a dose of 2.5 mg/kg intraperitoneally; type: functional, Mus musculus; conditions: route intraperitoneal; in short: as §3
B16 [6] = test: Antitumor activity in B16 Melanoma system animals is indicated by survivors on day 4 at a dose of 10 mg/kg intraperitoneally; type: functional, Mus musculus; parameters: reference not given here; conditions: route intraperitoneal; in short: as §5
B16 [7] = test: Antitumor activity in B16 Melanoma system animals is indicated by survivors on day 4 at a dose of 2.5 mg/kg intraperitoneally; type: functional, Mus musculus; parameters: reference not given here; conditions: route intraperitoneal; in short: as §5
B16 [8] = test: Percent of median lifetime of test animals divided by the median lifetime of control animals at a dose of 10 mg/kg intraperitoneally; type: functional, Mus musculus; conditions: route intraperitoneal; in short: as §3
B16 [9] = test: (§6) Difference in body weight in grams between test and control animals at a dose of 20 mg/kg intraperitoneally; type: functional, Mus musculus; conditions: route intraperitoneal; in short: as §2
B16 [10] = test: Antitumor activity in B16 Melanoma system animals is indicated by survivors on day 4 at a dose of 5 mg/kg intraperitoneally; type: functional, Mus musculus; conditions: route intraperitoneal; in short: as §5
B16 [11] = test: (§7) Difference in body weight in grams between test and control animals at a dose of 2.5 mg/kg intraperitoneally; type: functional, Mus musculus; conditions: route intraperitoneal; in short: as §2
B16 [12] = test: Difference in body weight in grams between test and control animals at a dose of 1.25 mg/kg intraperitoneally; type: functional, Mus musculus; conditions: route intraperitoneal; in short: as §2
B16 [13] = test: Percent of median lifetime of test animals divided by the median lifetime of control animals at a dose of 20 mg/kg intraperitoneally; type: functional, Mus musculus; conditions: route intraperitoneal; in short: as §3
B16 [14] = test: Percent of median lifetime of test animals divided by the median lifetime of control animals at a dose of 1.25 mg/kg intraperitoneally; type: functional, Mus musculus; conditions: route intraperitoneal; in short: as §3
B16 [15] = test: Antitumor activity in B16 Melanoma system animals is indicated by survivors on day 4 intraperitoneally; conditions: Mus musculus, route intraperitoneal
B16 [16] = test: Percent of median lifetime of test animals divided by the median lifetime of control animals at a dose of 22 mg/kg intraperitoneally; type: functional, Mus musculus; conditions: route intraperitoneal; in short: as §3
B16 [17] = test: Percent of median lifetime of test animals divided by the median lifetime of control animals at a dose of 44 mg/kg intraperitoneally; type: functional, Mus musculus; conditions: route intraperitoneal; in short: as §3
B16 [18] = test: Difference in body weight in grams between test and control animals at a dose of 2.75 mg/kg intraperitoneally; type: functional, Mus musculus; conditions: route intraperitoneal; in short: as §2
B16 [19] = test: Difference in body weight in grams between test and control animals at a dose of 5.5 mg/kg intraperitoneally; type: functional, Mus musculus; conditions: route intraperitoneal; in short: as §2
B16 [20] = test: Difference in body weight in grams between test and control animals at a dose of 11 mg/kg intraperitoneally; type: functional, Mus musculus; conditions: route intraperitoneal; in short: as §2
B16 [21] = test: Difference in body weight in grams between test and control animals at a dose of 44 mg/kg intraperitoneally; type: functional, Mus musculus; conditions: route intraperitoneal; in short: as §2
B16 [22] = test: Percent of median lifetime of test animals divided by the median lifetime of control animals at a dose of 2.75 mg/kg intraperitoneally; type: functional, Mus musculus; conditions: route intraperitoneal; in short: as §3
B16 [23] = test: Antitumor activity in B16 Melanoma system animals is indicated by survivors on day 4 at a dose of 5.5 mg/kg intraperitoneally; type: functional, Mus musculus; conditions: route intraperitoneal; in short: as §5
B16 [24] = test: Percent of median lifetime of test animals divided by the median lifetime of control animals at a dose of 5.5 mg/kg intraperitoneally; type: functional, Mus musculus; conditions: route intraperitoneal; in short: as §3
B16 [25] = test: Percent of median lifetime of test animals divided by the median lifetime of control animals at a dose of 11 mg/kg intraperitoneally; type: functional, Mus musculus; conditions: route intraperitoneal; in short: as §3
B16 [26] = test: Antitumor activity in B16 Melanoma system animals is indicated by survivors on day 4 at a dose of 11 mg/kg intraperitoneally; type: functional, Mus musculus; conditions: route intraperitoneal; in short: as §5
B16 [27] = test: Antitumor activity in B16 Melanoma system animals is indicated by survivors on day 4 at a dose of 44 mg/kg intraperitoneally; type: functional, Mus musculus; conditions: route intraperitoneal; in short: as §5
B16 [28] = test: Antitumor activity in B16 Melanoma system animals is indicated by survivors on day 4 at a dose of 2.75 mg/kg intraperitoneally; type: functional, Mus musculus; conditions: route intraperitoneal; in short: as §5
B16 [29] = test: Antitumor activity in B16 Melanoma system animals is indicated by survivors on day 4 at a dose of 22 mg/kg intraperitoneally; type: functional, Mus musculus; conditions: route intraperitoneal; in short: as §5
B16 [30] = test: Difference in body weight in grams between test and control animals at a dose of 22 mg/kg intraperitoneally; type: functional, Mus musculus; conditions: route intraperitoneal; in short: as §2
B16 [31] = test: (§8) Difference in body weight in grams between test and control animals at a dose of 40 mg/kg intraperitoneally; type: functional, Mus musculus; conditions: route intraperitoneal; in short: as §2
B16 [32] = test: Antitumor activity in B16 Melanoma system animals is indicated by survivors on day 4 at a dose of 20 mg/kg intraperitoneally; type: functional, Mus musculus; parameters: reference not given here; conditions: route intraperitoneal; in short: as §5
B16 [33] = test: Percent of median lifetime of test animals divided by the median lifetime of control animals at a dose of 40 mg/kg intraperitoneally; type: functional, Mus musculus; conditions: route intraperitoneal; in short: as §3
B16 [34] = test: Antitumor activity in B16 Melanoma system animals is indicated by survivors on day 4 at a dose of 40 mg/kg intraperitoneally; type: functional, Mus musculus; conditions: route intraperitoneal; in short: as §5
B16 [35] = test: Antitumor activity in B16 Melanoma system animals is indicated by survivors on day 4 at a dose of 1.2 mg/kg intraperitoneally; type: functional, Mus musculus; conditions: route intraperitoneal; in short: as §5
MX1 [36] = test: as §1; type: functional, Mus musculus; conditions: route intraperitoneal
MX1 [37] = test: as §6; type: functional, Mus musculus; conditions: route intraperitoneal
MX1 [38] = test: as §8; type: functional, Mus musculus; conditions: route intraperitoneal
B16 [39] = test: Difference in body weight in grams between test and control animals at a dose of 1.2 mg/kg intraperitoneally; type: functional, Mus musculus; conditions: route intraperitoneal
In short: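 B16 melanoma, 10^6 cells ip on day 0, then ip dosing from day 1, once daily for 9 days (Q01Dx09). The value is the body-weight difference in grams, treated minus tumored control animals.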

MX1 [40] = test: as §7; type: functional, Mus musculus; conditions: route intraperitoneal
MX1 [41] = test: as §4; type: functional, Mus musculus; conditions: route intraperitoneal

| SMILES | Weight difference (B16 [1]) | T/C (B16 [2]) | Weight difference (B16 [3]) | Activity (B16 [4]) | T/C (B16 [5]) | Activity (B16 [6]) | Activity (B16 [7]) | T/C (B16 [8]) | Weight difference (B16 [9]) | Survivors on day 4 (B16 [10]) | Weight difference (B16 [11]) | Weight difference (B16 [12]) | T/C (B16 [13]) | T/C (B16 [14]) | Activity (B16 [32]) | further results |
| --- | --- | --- | --- | --- | --- | --- | --- | --- | --- | --- | --- | --- | --- | --- | --- | --- |
| CC(=O)OC1C(=O)[C@]2(C)C(O)C[C@H]3OC[C@@]3(OC(C)=O)[C@H]2[C@H](OC(=O)c2ccccc2)[C@]2(O)CC(OC(=O)[C@@H]3OC(=O)N(C(=O)c4ccccc4)[C@H]3c3ccccc3)C(C)=C1C2(C)C (stereo partly drawn) | -0.1 g | 95% | 0 g | 10 | 88% | 10 | 10 | 100% | -0.2 g | 10 | -0.3 g | -0.2 g | 98% | 94% | – | Activity (B16 [15]): 10 |
| CC(=O)OC1C(=O)[C@]2(C)[C@@H](OC(=O)CCC(=O)O)C[C@H]3OC[C@@]3(OC(C)=O)[C@H]2[C@H](OC(=O)c2ccccc2)[C@]2(O)CC(OC(=O)C(OC(=O)CCC(=O)O)C(NC(=O)c3ccccc3)c3ccccc3)C(C)=C1C2(C)C (stereo partly drawn) | – | – | – | – | – | – | – | – | – | – | – | – | – | – | – | T/C (B16 [16]): 105%; T/C (B16 [17]): 114%; Weight difference (B16 [18]): -0.3 g; Weight difference (B16 [19]): -0.3 g; Weight difference (B16 [20]): 0.1 g; Weight difference (B16 [21]): 0 g; T/C (B16 [22]): 109%; Activity (B16 [23]): 10; T/C (B16 [24]): 113%; T/C (B16 [25]): 124%; Activity (B16 [26]): 10; Activity (B16 [27]): 10; Activity (B16 [28]): 10; Activity (B16 [29]): 10; Weight difference (B16 [30]): 0.3 g |
| CC(=O)OC1C(=O)[C@@]2(C)[C@H]([C@H](OC(=O)c3ccccc3)[C@]3(O)CC(OC(=O)C(OC(=O)CCC(=O)[O-])C(NC(=O)c4ccccc4)c4ccccc4)C(C)=C1C3(C)C)[C@]1(OC(C)=O)CO[C@@H]1C[C@@H]2O.[Na+] (stereo partly drawn) | 0.6 g | 166% | 0 g | 10 | 159% | 10 | 10 | 183% | -0.2 g | 10 | 0.4 g | 0.1 g | 201% | 111% | 10 | Weight difference (B16 [31]): 0.6 g; T/C (B16 [33]): 218%; Activity (B16 [34]): 10 |
| CC(=O)OC1C(=O)[C@@]2(C)[C@H]([C@H](OC(=O)c3ccccc3)[C@]3(O)CC(OC(=O)C(OC(=O)CCCC(=O)NCCCN(C)C)C(NC(=O)c4ccccc4)c4ccccc4)C(C)=C1C3(C)C)[C@]1(OC(C)=O)CO[C@@H]1C[C@@H]2O.Cl (stereo partly drawn) | -0.1 g | 188% | 0.1 g | – | 129% | 10 | 10 | 352% | 0 g | 10 | -0.1 g | – | 352% | 123% | 10 | Activity (B16 [35]): 10; Weight difference (MX1 [36]): -2.2 T-C; Weight difference (MX1 [37]): 0.3 T-C; Weight difference (MX1 [38]): -5.9 T-C; Weight difference (B16 [39]): -0.1 g; Weight difference (MX1 [40]): -0.6 T-C; Weight difference (MX1 [41]): 0.1 T-C |
